Data set [1] in a line: Mean residence time in C57BL/6J mouse at 1 mg/kg, iv after 24 hrs by LC-MS/MS analysis. It counts as ADME, organism-based. Particulars: in vivo. Put shortly: (§1)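 Single 1 mg/kg dose, intravenous or subcutaneous, to C57BL/6J mice. Blood sampled at 5, 10, 15, 30 min and 1, 3, 6, 8, 24 h post-dose. Plasma peptide quantified by LC/MS/MS. Parameters derived from the mean (n = 3) plasma concentration–time profile.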

The test system of data set [2] is Mus musculus. The experiment in a line: Mean absorption time in C57BL/6J mouse at 1 mg/kg through subcutaneous administration after 24 hrs by LC-MS/MS analysis. It counts as ADME, organism-based. The note with it: in vivo, sc. Put shortly: as §1
Data set [3] can be described thus: Plasma concentration in C57BL/6J mouse at 1 mg/kg, iv after 5 mins by LC-MS/MS analysis. It counts as ADME, organism-based. The procedure, abridged: as §1
Data set [4] has as its system Mus musculus. Briefly: AUC (0 to 24 hrs) in C57BL/6J mouse at 1 mg/kg, iv by LC-MS/MS analysis. The format is ADME, organism-based. More on the design: dose 1 mg/kg, time < 24 hr, route intravenous. Particulars: in vivo. Put shortly: as §1
Data set [5] in a line: Volume of distribution at steady state in C57BL/6J mouse at 1 mg/kg, iv after 24 hrs by LC-MS/MS analysis. It counts as ADME, organism-based. Particulars: in vivo, read-out: Vdss. The procedure, abridged: as §1
Data set [6] relates to Mus musculus. The experiment in a line: Total clearance in C57BL/6J mouse at 1 mg/kg, iv after 24 hrs by LC-MS/MS analysis. It counts as ADME, organism-based. The note with it: in vivo. The procedure, abridged: as §1
A short description of data set [7]: Cmax in C57BL/6J mouse at 1 mg/kg through subcutaneous administration after 24 hrs by LC-MS/MS analysis. It counts as ADME, organism-based. Set-up: dose 1 mg/kg, route subcutaneous. Particulars: in vivo, sc. The procedure, abridged: as §1
A short description of data set [8]: Tmax in C57BL/6J mouse at 1 mg/kg through subcutaneous administration after 24 hrs by LC-MS/MS analysis. It counts as ADME, organism-based. Particulars: in vivo, sc. Put shortly: as §1
A short description of data set [9]: AUC (0 to 24 hrs) in C57BL/6J mouse at 1 mg/kg through subcutaneous administration after 24 hrs by LC-MS/MS analysis. More on the design: time < 24 hr, dose 1 mg/kg, route subcutaneous. The format is ADME, organism-based. The note with it: in vivo, sc. Put shortly:
as §1

Data set [10] can be described thus: Mean residence time in C57BL/6J mouse at 1 mg/kg through subcutaneous administration after 24 hrs by LC-MS/MS analysis. The format is ADME, organism-based. Particulars: in vivo, sc. Put shortly:
as §1

The test system of data set [11] is Mus musculus. Briefly: Antiobesity activity in diet-induced obese C57BL/6J mouse model assessed as reduction in body weight at 1 mg/kg administered via subcutaneous osmotic pumps for 6 to 7 days relative to control. The format is functional. Set-up: scale not given: the % may be the effect or the level left. Put shortly:
(§2)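 Male C57BL/6J DIO mice received peptides at 1 mg/(kg·day) by continuous subcutaneous osmotic pump for 6–7 days (n = 6 per group). Body weight reduction expressed as a percentage versus vehicle.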

In data set [12] the test system is Mus musculus. Briefly: Antiobesity activity in diet-induced obese C57BL/6J mouse assessed as reduction in body weight at 1 mg/kg administered via subcutaneous osmotic pumps for 7 days relative to control. The format is functional. More on the design: scale not given: the % may be the effect or the level left. Put shortly: as §2
Data set [13] deals with Mus musculus. Briefly: Anorectic activity in lean mouse assessed as inhibition of food intake at 300 nmol/kg through bolus subcutaneous administration relative to control. It counts as functional. Particulars: sc.
Data set [14] deals with Mus musculus. The experiment in a line: Antiobesity activity in lean C57BL/6J mouse assessed as inhibition of food intake at 1 mg/kg administered via subcutaneous osmotic pumps for 3 continuous days relative to control. The note with it: sc.
For data set [15], the system named is Mus musculus. Briefly: Antiobesity activity in lean C57BL/6J mouse assessed as inhibition of food intake at 0.3 mg/kg administered via subcutaneous osmotic pumps for 3 continuous days relative to control. The note with it: sc.
Data set [16] has as its system Mus musculus. Briefly: Antiobesity activity in diet-induced obese C57BL/6J mouse assessed as inhibition of food intake at 1 mg/kg administered via subcutaneous osmotic pumps for 7 days measured on day 4 of dosing. The format is functional, organism-based. Put shortly: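 DIO mice given peptides continuously by subcutaneous osmotic pump for 7 days (n = 6), with body weight and cumulative food intake tracked daily. Statistics versus vehicle by Student's t test or Aspin-Welch test.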

The nature of data set [17]: Bioavailability in C57BL/6J mouse at 1 mg/kg through subcutaneous administration after 24 hrs by LC-MS/MS analysis. The format is ADME, organism-based. The note with it: in vivo, sc. The procedure, abridged: as §1
The target in data set [18] is T1, Neuropeptide Y receptor type 2 (Homo sapiens, UniProt P49146).
T1 sequence (P49146 whole entry): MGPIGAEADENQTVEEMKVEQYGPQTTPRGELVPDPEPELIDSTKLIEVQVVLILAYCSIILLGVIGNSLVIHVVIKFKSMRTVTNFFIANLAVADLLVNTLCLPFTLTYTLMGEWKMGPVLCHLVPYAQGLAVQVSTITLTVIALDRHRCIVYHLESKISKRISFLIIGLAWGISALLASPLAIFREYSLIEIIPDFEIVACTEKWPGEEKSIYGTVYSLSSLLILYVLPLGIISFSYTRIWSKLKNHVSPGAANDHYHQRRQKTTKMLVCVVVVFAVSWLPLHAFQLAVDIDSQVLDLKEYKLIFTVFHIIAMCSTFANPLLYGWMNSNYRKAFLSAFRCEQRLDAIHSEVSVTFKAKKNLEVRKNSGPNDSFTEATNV
The experiment in a line: Displacement of [125I]-PYY from human Y2R expressed in CHO cell membranes after 60 mins by liquid scintillation method. (In a radioligand displacement assay an active substance lowers the binding of a labelled ligand.)

The target in data set [19] is T1, Neuropeptide Y receptor type 2. Briefly: Agonist activity at human Y2R expressed in CHO cell membranes assessed as [35S]GTPgammaS binding after 120 mins by liquid scintillation method. It counts as functional. On the technique in general: GTPγS is a poorly hydrolysed GTP analogue; its binding reports G protein activation.
Data set [20] concerns Mus musculus. The experiment in a line: Anorectic activity in lean mouse assessed as inhibition of food intake at 1000 nmol/kg through bolus subcutaneous administration relative to control. The note with it: sc. It counts as functional.

SMILES strings stand for the structures. Activity calls are given as the source filed them. The calls are words filed in the database; no cut-off is given here. Where a SMILES comes first, the peptide text is derived from it. [ ]: non-standard residue; d: D form. The star is where a group is joined. ξ: configuration not given here. ξCha = NC(CC1CCCCC1)C(=O)O; Aib = CC(C)(N)C(=O)O; Bz = O=C(c1ccccc1)*

Broadly, the MRT is a mean duration of stay, worked out from the concentration-time curve. In general, AUC refers to the area under the concentration-time curve, a measure of exposure. Broadly, the Cmax is the highest concentration seen after dosing. Broadly, the Tmax is the time at which the peak concentration occurs. A word on the AUC(0-t): it is the area under the concentration-time curve up to a stated or last time point. By inhibition in vivo is commonly meant the share of the control response that was lost under treatment. What is called bioavailability is the share of a dose that reaches the circulation, judged against a reference dose that is usually intravenous. One may read the IC50 as the concentration needed to halve the response being measured. In general, EC50 refers to the concentration that produces a half-maximal response.

As to `CC(=O)N[C@@H](CO)C(=O)N1C[C@@H](O)C[C@@H]1C(=O)N[C@@H](CCCNC(=N)N)C(=O)N[C@@H](Cc1cnc[nH]1)C(=O)N[C@@H](CC1CCCCC1)C(=O)N[C@@H](CC1CCCCC1)C(=O)N[C@@H](CC(N)=O)C(=O)N[C@@H](CC(C)C)C(=O)NC(C)(C)C(=O)N[C@H](C(=O)N[C@@H](CCCNC(=N)N)C(=O)N[C@@H](CCC(N)=O)C(=O)N[C@@H](CCCNC(=N)N)C(=O)N[C@@H](CC1CCCCC1)C(N)=O)[C@@H](C)O` [listing 1 of 2 here], the MRT came to 10.8 min in data set [1] and 19.2 min in [10]. The molecule further displayed an MAT in the data set with Mus musculus [2] of 0.14 h. For the same molecule, in [3], the concentration at 5 min amounted to 935 nM. This molecule also returned an exposure (AUC) in the data set on Mus musculus [4] of 0.18 µM·h. For the same molecule, the Vd in [5] was found to be 0.533 L/kg. For the same molecule, in the data set on Mus musculus [6], the CL worked out at 49.47 mL/min/kg. This molecule yielded a Cmax in data set [7] of 98.1 nM. In data set [8], the time to peak (Tmax) stood at 10.2 min. The molecule also had an AUC(0-t) at 24 h in data set [9] of 0.0336 µM·h.

With `CC(=O)N[C@@H](CO)C(=O)N1C[C@@H](O)C[C@@H]1C(=O)N[C@@H](CCCNC(=N)N)C(=O)N[C@@H](Cc1cnc[nH]1)C(=O)N[C@@H](CC1CCCCC1)C(=O)N[C@@H](CC1CCCCC1)C(=O)N[C@@H](CC(N)=O)C(=O)N[C@@H](CC(C)C)C(=O)NC(C)(C)C(=O)N[C@H](C(=O)N[C@@H](CCCNC(=N)N)C(=O)N[C@@H](CCC(N)=O)C(=O)N[C@@H](CCCNC(=N)N)C(=O)N[C@@H](CC1CCCCC1)C(N)=O)[C@@H](C)O` [listing 2 of 2 here], the Activity is listed as -10.2% with Mus musculus [11] and 7.4% with Mus musculus [12]. Besides, the inhibition in vivo at 0.3 µmol/kg in the data set with Mus musculus [13] amounted to 23%. In addition, the inhibition in vivo at 1 mg/kg in the data set on Mus musculus [14] came to 79%. For the same molecule, the inhibition in vivo at 0.3 mg/kg with Mus musculus [15] amounted to 47%.

Consider `CC(=O)N[C@@H](CO)C(=O)N1C[C@@H](O)C[C@@H]1C(=O)N[C@@H](CCCNC(=N)N)C(=O)N[C@@H](Cc1cnc[nH]1)C(=O)NC(CC1CCCCC1)C(=O)NC(CC1CCCCC1)C(=O)N[C@@H](CC(N)=O)C(=O)N[C@@H](CC(C)C)C(=O)NC(C)(C)C(=O)N[C@H](C(=O)N[C@@H](CCCNC(=N)N)C(=O)N[C@@H](CCC(N)=O)C(=O)N[C@@H](CCCNC(=N)N)C(=O)NC(CC1CCCCC1)C(N)=O)[C@@H](C)O` (stereo partly specified), for which, in the data set with Mus musculus [16], the inhibition entry is “Active”.

With `CC(C)C[C@H](NC(=O)[C@H](CC(N)=O)NC(=O)C(CC1CCCCC1)NC(=O)C(CC1CCCCC1)NC(=O)[C@H](Cc1cnc[nH]1)NC(=O)[C@H](CCCNC(=N)N)NC(=O)c1ccccc1)C(=O)NC(C)(C)C(=O)N[C@H](C(=O)N[C@@H](CCCNC(=N)N)C(=O)N[C@@H](CCC(N)=O)C(=O)N[C@@H](CCCNC(=N)N)C(=O)NC(CC1CCCCC1)C(N)=O)[C@@H](C)O` (stereo partly specified) (Bz-RH[ξCha][ξCha]NL[Aib]TRQR[ξCha]-NH2), the values for the mean residence time (MRT) in data set [1] and in data set [10] were 27 min and 190 min, respectively. In data set [17], this molecule had a bioavailability of 5.9%. Further, the MAT with Mus musculus [2] is 2.72 h. In data set [18], this molecule had a 50% inhibitory concentration (IC50) of 7.4 nM. Besides, the EC50 in data set [19] stood at 2 nM. For the same molecule, the Activity with Mus musculus [11] amounted to 0.4%. This molecule returned a concentration at 5 min in data set [3] of 7550 nM. The same molecule returned an AUC in the data set on Mus musculus [4] of 3.56 µM·h. Moreover, the Vd in data set [5] was 0.073 L/kg. In addition, the CL in the data set on Mus musculus [6] came to 2.7 mL/min/kg. Moreover, the highest level in [7] (Cmax) was 75.6 nM. The Tmax in [8] came to 15 min. The molecule further returned an area under the curve AUC(0-t) at 24 h in data set [9] of 0.209 µM·h. The inhibition in vivo at 1 µmol/kg with Mus musculus [20] was 20%.

The values are drawn from ChEMBL document CHEMBL4033754, “Antiobesity Effect of a Short-Length Peptide YY Analogue after Continuous Administration in Mice” (ACS Med Chem Lett, 2017).
